# MC4R antag cAMP: blocks human MC4R cAMP signaling; P32245; inhibition, % at 6.5 µM; hit rate 0.48% among 360,000; MC4R-expressing cells, MTII-stimulated cAMP, LANCE TR-FRET;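 active means inhibition above its plate's cutoff, the mean of tested wells on that plate plus 3 SD, cut at about 29% in these data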
# Target sequence (P32245 whole entry, looked up): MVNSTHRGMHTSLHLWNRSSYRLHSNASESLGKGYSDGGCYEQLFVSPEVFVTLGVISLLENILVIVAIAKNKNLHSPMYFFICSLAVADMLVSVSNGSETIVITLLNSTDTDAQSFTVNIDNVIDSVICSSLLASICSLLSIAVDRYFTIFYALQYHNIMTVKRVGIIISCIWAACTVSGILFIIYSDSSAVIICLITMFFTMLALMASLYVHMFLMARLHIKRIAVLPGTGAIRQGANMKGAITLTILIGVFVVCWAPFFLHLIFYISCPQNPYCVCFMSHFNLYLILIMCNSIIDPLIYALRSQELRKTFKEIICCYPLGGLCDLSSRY
#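 Assay system: U2OS cells stably expressing human melanocortin 4 receptor (MC4R) / Dosing: 6.5 µM / Timing: compound 30 min, challenge 1 h, detection 1 h / Measured by: Eu-cAMP/anti-cAMP TR-FRET, emission 671 nm / Replicates: singlicate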
# Exocytosis inh: blocks lytic granule exocytosis | TALL-104 LAMP-1 surface exposure, flow cytometry; cells stimulated with thapsigargin and PMA | inhibition, % at 10 µM | hit rate 0.66% among 360,000 | AID 651702;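 active means inhibition above about 55%, limit read from the data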
# sPLA2-III inh: Inhibits HGIII-sPLA2 liposome hydrolysis, primary screen. QFRET BODIPY PC-A2 liposome hydrolysis, fluorescence. inhibition, % at 12.2 µM. hit rate 0.56% among 370,000. AID 743126;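 active means inhibition above mean plus 3 SD of compounds lying within the high and low control bounds, cut at about 19% in these data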
# MC4R barr agon: agonists of human melanocortin 4 receptor (MC4R) beta-arrestin | P32245 | U2OS MC4R beta-arrestin complementation, luminescence; percent of melanotan II response, DMSO zero | activation, % at 8.9 µM | hit rate 0.98% among 360,000;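 active means activation above a per-plate cutoff, the mean activation of sample wells on that plate plus 3 SD, cut at about 8% in these data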
# NTR1 ag: agonists of human neurotensin receptor NTR1; hit rate 0.17% among 330,000; P30989; activation, % at 20 µM; NTR1-U2OS beta-arrestin-GFP spot imaging, agonist mode;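 active means activation at or above 40% of the spot to cytoplasm intensity ratio, with at least 20 cells analyzed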
# Bfl-1 A1 inh: inhibitors of the anti-apoptotic protein A1, read as caspase activation. MEF A1-2A-BIM cells, Caspase-Glo 3/7 luminescence, 3 h; percent of clofoctol response, vehicle zero. caspase activation, % (concentration not given with the values). hit rate 0.066% among 330,000. AID 2462;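 active means over half of replicate activation scores above 10%, or exactly half above 10 with the replicate mean above 10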
# MC4R barr conf: human MC4R beta-arrestin agonism confirmation; shares compounds with MC4R barr agon; U2OS MC4R beta-arrestin recruitment, luminescence; scaled DMSO 0%, Melanotan II 100%; activation, % at 8.9 µM; hit rate 31% among 2,400; AID 602192;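 active means mean activation across replicates above the hit cutoff set in the earlier primary screen, cut at about 8% in these data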
# MOR-DOR barr ag: OPRM1-OPRD1 heterodimer agonism counter-screen | AID 602194 | activation, % at 9.2 µM | shares compounds with MC4R barr agon | hit rate 5.8% among 2,400 | U2OS PathHunter beta-arrestin, beta-gal luminescence; percent of deltorphin B response, DMSO zero;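 active means mean activation across replicates exceeds the hit threshold derived in the earlier primary screen, cut at about 18% in these data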
# A number is an active result; - = inactive; . = not tested or not shown. Most compounds without a hit are left out; they make up all but 2.5% or so of the library.
SMILES,MC4R antag cAMP,Exocytosis inh,sPLA2-III inh,MC4R barr agon,NTR1 ag,Bfl-1 A1 inh,MC4R barr conf,MOR-DOR barr ag
COc1cccc(-c2sc3ccccc3c2-c2ccc(OCCN3CCCC3)cc2)c1,-,-,-,11,-,-,46,-
Cc1ccc2[nH]c(O)c(N=NC(=O)C3CC3c3ccccc3)c2c1Br (stereo unspecified),-,-,-,17.9,-,-,-,-
CCOc1cc(/C=C2/C(=N)N3OC(C)=CC3=NC2=O)ccc1OCCOc1ccccc1,-,-,-,14,-,-,9.2,-
CN(C)c1[nH]c(=O)c(C#N)c2c1CCN2Cc1ccccc1,-,-,-,-,-,-,.,.
CCOc1ccc(NC(=O)CSc2nc(-c3cccs3)cc(C(F)(F)F)n2)c([N+](=O)[O-])c1,-,-,-,15.9,-,-,26.0,-
O=C1CCN(Cc2cccnc2)CCN1[C@H](CO)Cc1ccccc1,-,-,-,-,-,-,.,.
COc1ccc(-c2ccc(/C=C3/C(=N)N4C=CSC4=NC3=O)o2)c([N+](=O)[O-])c1,-,-,-,20,.,-,-,-
CCOc1ccc2nc(NC(=O)CS(=O)(=O)c3ccc(C)cc3)sc2c1,-,-,-,11,-,-,-,-
O=[N+]([O-])c1ccccc1C1Nc2cccc3cccc(c23)N1,-,-,-,-,-,-,.,.
Cc1ccc(Cl)cc1N1CCN(S(=O)(=O)c2ccc3[nH]c(=O)ccc3c2)CC1,-,-,-,10,-,-,11,-
CC1=CC2=NC(=O)/C(=C\c3cccn3CCOc3cc(C)ccc3C)C(=N)N2O1,-,-,-,14,-,-,-,-
O=C(CCN1C(=O)/C(=C/c2ccccc2F)SC1=S)N[C@@H](CO)Cc1ccccc1,-,-,-,11.5,-,-,-,-
O=C(Nc1ccc2c(c1)OCO2)c1nn(-c2ccccc2)c(=O)c2ccccc12,-,-,-,10.7,-,-,-,-
CC1=C[C@]2(CN(CC3CC3)C3=N[C@H](c4ccccc4)CC(=O)N32)n2c(=O)n(-c3ccccc3)c(=O)n2C1,.,.,-,.,.,.,.,.
COc1ccccc1/C=N/NC(=O)c1c(-c2ccccc2)noc1C,-,-,-,-,-,-,.,.
Cc1cc(NC(=O)c2noc3c2CCCCC3)nn1Cc1ccc(Cl)cc1,-,-,-,11.6,-,-,-,-
COC(=O)C1=C(C)N(Cc2ccccc2C(F)(F)F)C(=NCc2ccc(OC)cc2)NC1c1ccc(Cl)cc1 (stereo unspecified),.,.,-,.,.,.,.,.
Cc1ccc(NC(=O)c2sccc2SCc2cccc(C(F)(F)F)c2)cc1,-,-,-,-,-,-,.,.
CN1C(=O)N(C)c2cccc3cccc1c23,-,-,-,-,-,-,.,.
Cc1cc(C)c2nc(N(CCCN(C)C)C(=O)C3=COCCO3)sc2c1,-,-,-,-,-,-,.,.
c1ccc(-c2sc3ccccc3c2-c2ccc(OCCN3CCCC3)cc2)cc1,-,-,-,14,-,-,32,-
COc1cccc(-c2sc3ccccc3c2-c2ccc(OCCN(C)C)cc2)c1,-,-,-,29,-,-,56,-
COCCCN1C(=O)[C@H](CC(=O)N2CCSCC2)[C@]2(C(=O)OC)CCCCC=C12,.,.,-,.,.,.,.,.
CCN1C(=O)[C@H]2[C@@H](c3ccc(-c4cccc(Cl)c4)cc3)N[C@@](Cc3ccccc3)(C(=O)OC)[C@H]2C1=O,-,-,-,-,-,-,.,.
Cc1cc(C)n(C(=O)c2cccc(S(=O)(=O)N3CCOCC3)c2)n1,-,-,-,-,-,-,.,.
SMILES,MC4R antag cAMP,Exocytosis inh,sPLA2-III inh,MC4R barr agon,NTR1 ag,Bfl-1 A1 inh,MC4R barr conf,MOR-DOR barr ag
CCCCCC(=O)Nc1ccc2ccccc2c1,-,-,-,-,-,-,.,.
Cn1c(CNC(=O)c2ccc(Cl)c(Cl)c2)nnc1SCC(=O)Nc1sc2c(c1C#N)CCCC2,-,-,-,10.8,-,-,11.1,-
COc1cc(NC(=O)c2cccs2)c(OC)cc1NC(=O)CCC(=O)Nc1ccc(C)cc1,-,-,-,13,-,-,-,-
CCC(=O)Nc1nnc(SCC(=O)c2ccc3c(c2)Cc2ccccc2-3)s1,-,-,-,18.4,-,-,-,-
CC(C)N(C(N)=NC(=O)OCc1ccccc1)C(C)C,.,.,-,.,.,.,.,.
O=C(Nc1ccccc1OC(=O)c1ccc(Cl)cc1)c1ccc(Cl)cc1,-,-,-,36,-,-,-,-
O=C(NC1CCCC1)N1CCC(c2nc3ccc(Cl)cc3[nH]2)CC1,.,.,-,.,.,.,.,.
Cc1nc(NC(=O)CSc2nc3cccnc3n2Cc2ccccc2)sc1C,-,-,-,26,-,-,-,-
COc1cccc(C(=O)n2ccc3ccc(-c4ccc5ccn(Cc6ccccc6)c5c4)cc32)c1,.,.,-,.,.,.,.,.
O=C(COn1nnc2ccc(Cl)cc21)Nc1ccc(F)cc1,-,-,-,-,-,-,.,.
Cc1cccc(C)c1OC(=O)CSc1nnc(-c2ccccc2O)o1,-,-,-,54.4,-,-,8.2,-
CCc1ccc(-n2cc(-c3ccc([N+](=O)[O-])cc3)[nH]c2=S)cc1,-,-,-,-,-,-,.,.
C=C(C)CSc1nc2sc(C)c(C)c2c(=O)n1C,.,.,-,.,.,.,.,.
Cc1ccc(OCCCCCCN2CCNCC2)cc1,-,-,-,-,-,-,.,.
CC1=CC2=NC(=O)/C(=C\c3cccn3CCOc3cccc(C)c3)C(=N)N2O1,-,-,-,-,-,-,.,.
CN(C)/C=C1\NC(=S)N(c2ccccc2)C1=O,-,-,-,-,-,-,.,.
Cc1ccc2nc(-c3ccc(NC(=O)CN4CCN(c5ccccn5)CC4)cc3)sc2c1,-,-,-,10.0,-,-,-,-
Cc1ccc(Sc2ccc(NC(=O)CCl)cc2)cc1C,-,-,-,19,-,-,17,-
COc1cccc(/C=C2\SC(=S)N(CCC(=O)NCCc3ccc(O)cc3)C2=O)c1,-,-,-,35.2,-,-,-,-
Cc1ccc(-n2nc3c(N4CCC(C(=O)NCCc5cccs5)CC4)nnc(C)c3c2C)cc1,-,-,-,14.6,-,-,12.3,-
O=C(NC(=S)Nc1ccccc1O)c1ccc(-c2ccc(Cl)cc2)o1,-,-,-,30,-,-,-,-
Cc1ccccc1NC(=O)c1cc2c(=O)n3cccc(C)c3nc2s1,-,-,-,19.4,-,-,-,-
CCc1ccc(N2C(=O)C3NN=C(C(=O)OCc4ccccc4)C3C2=O)cc1 (stereo unspecified),-,-,-,-,-,-,.,.
Cc1ccc(S(=O)(=O)Nc2ccccc2F)cc1C(=O)N1CCCC1,-,-,-,-,-,-,.,.

# From PubChem BioAssay
